From the RNAGym collection of RNA variant scans (doi:10.1126/science.aae0568) come the findings set out here.

This sample holds only a part of the variants without activity.

Sequences and labels used below:
B1: tRNA (parent)
chain: GUUCCGUUGGCGUAAUGGUAACGCGUCUCCCUCCUAAGGAGAAGACUGCGGGUUCGAGUCCCGUACGGAACG

The variants in this data set derive from B1. The data set is described as follows: yeast fitness relative to wild type (ratio to wild type); higher = fitter; tRNA-Arg(CCU), competitive growth, 37 C, YPD. The procedure, abridged:
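A pool of Saccharomyces cerevisiae strains, each with a tRNA-Arg(CCU) gene variant at the native genomic locus, was competed in YPD at 37°C for 24 hours across six parallel replicates. The variants had been chemically synthesised at a 3% per-site mutation rate over 69 sites, and gene amplicons before and after competition were read by 100-nucleotide paired-end sequencing. Darwinian fitness relative to wild type rested on changes in genotype frequencies. Genotypes required ≥ 100 starting reads, and estimates < 0.5 were set to 0.5.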
Regarding GUCCCGUUGGCGUAAUGGUAACGCGUCUCCCUCCUAAGGGGAAGACUGCGGGUUCGACUCCCGUACGGAUCG [U3C A40G G58C A70U], the yeast fitness is at most 0.5. The value for GUCCCGUUGGCGUAAUGGUCACGCGUCUCCCUCCUAAGGAGAAGCCUGUGGGUUCGAGUCCCGUACGGAACG [U3C A20C A45C C49U] was at most 0.5.

As for GUCCCGUUGGCGUUAUGGUAACGCGUCUCCCUCCUAUGGAGAAGACUGCGGGUUCGAGUCCCGUACGGAACG [U3C A14U A37U], the yeast fitness is at most 0.5.

For GUCCCGUUGGCGUAAUGGUACCGCGUCUCCCUCCUAAGGAGAAGACUGCGGGUUCGAGUCCCGUACGGAACG [U3C A21C], the yeast fitness came out at 0.831. The value for GUCCCGUUGGCGUAAUGGUAACGAGUCUCCCUCCUAAGGAGAAGACUGCGGGUUCGAGUCCCGUAUGGAACG [U3C C24A C66U] was at most 0.5. The value for GUCCCGUUGGCGUAAUGGUAACGCGUCUCCCUCCUAAGGAGAAGACUGCGGGUUCGCGUCCCGUACGGAACG [U3C A57C] was 0.504. The value for GUCCCGUUGGCGUAAUGGUAACGCGUCUCCCUCCUAAGGAGAAGUCUGCGGGUUCGAGCCCCGUACGGAACG [U3C A45U U59C] was 0.699; that for GUCCCGUUGGCGUAAUGGUAACGCGUAUCCCUCCUAAGGAGAAGACUGCGGGUUCGAGUCCCGUACGGAACG [U3C C27A] was 0.706.

With GUCCCGUUGGCGUUCUGGUAACGCGUCUCCGUCCUAAGGAGAUGACUGCGGGUUCGAGUCCCGUACGGAACG [U3C A14U A15C C31G A43U], the yeast fitness was at most 0.5. The value for GUCACGUUGGCGUAACAGUAACGCGUCUCCCUCCUAAGGAGAAGACUGCGGGUUCGAGUCCCGUACGGAACG [U3C C4A U16C G17A] was at most 0.5; that for GUCCCGUUGGCGUAAUGGUAACGCGUCUCCCUCCUAAGGUGAAGACUGCGGGUUCGAGUCCCGUACGGAACG [U3C A40U] was 0.976; that for GUCGCGUUGGCGUAAUGGUAACCCGUCUCCCUCCUAAGGAGAAGACUGCGGGUUCGAGUCCCGUACGGAACG [U3C C4G G23C] was at most 0.5. The value for GUCCCGUUGGCGUUAUGGUAACGCGUCGCCCUCCUAAGGAGAAGACUGCGGGUUCGAGUCCCGUACGGAACG [U3C A14U U28G] was at most 0.5.

As for GUCCCGUUGGCGUAAUGGUAACGCGUCUCCCUCCUGAGGAGAAGACUGCGGGUUCGAGUCUCGUACGGAACG [U3C A36G C61U], the yeast fitness came out at 0.623.

Regarding GUCCAGUUGGCGUAAUGGUAACGCGUCUCCCUCCUAAGGAGAAGACUGCGGGUUCGAGUCCCGUAUGGAACG [U3C C5A C66U], the yeast fitness is 0.605.

With GUCCGGUUGGCGUAAUGGUGACGCGUCUCCCUCCUAAGGAGAAGACUGCGGGUUCGAGUCCCCUAGGGAACG [U3C C5G A20G G63C C66G], the yeast fitness was at most 0.5. The value for GUCCCGUUGGCGUACUGGUAACGCGUCUCCCUCCUAAGGAGAAGACUGCGGGUUCGAGUCCCGUCCGGAACG [U3C A15C A65C] was at most 0.5.

Take GUCCCGUUGGCGUAAUGGUACCGCGUCUCCCUCCUAAGGAGAAGCCUGUGGGUUCGAGUCCCGUACGGAACG [U3C A21C A45C C49U]: the yeast fitness worked out at 0.532. The value for GUCCCGUUGGCGUAAUGGUAACGCGUCUCCCUCCUAAGGAGAAGACUGCGGGUUCGAGUCCCGUACGGUACG [U3C A69U] was 1.03; that for GUCCCGUUGGCGUAGUGGUAACGCGUCUCCCUCCUAAGGAGAAGACUGCGGGUUCGAGUCCCGUACGCAACG [U3C A15G G68C] was 0.618; that for GUCCCGUUGGGGUAAUGGUAUCGCGUCUCCCUCCUAAGGAGAAGACUGCGGGUUCAAGUCCCGUACGGAACG [U3C C11G A21U G56A] was at most 0.5. The value for GUCUCGUUGGCGUAGUGGUAACGCGACUCCCACCUAAGGAGAAGACUGCGGGUUCGAGUCCUGUACCGAACG [U3C C4U A15G U26A U32A C62U G67C] was 0.613. The value for GUCCCGUUGGCGUAGUGGUAACGCGUCUCCCUCCUAAGGAGAAGACUGCGGGUUCGAGUGCUGUACGGAACG [U3C A15G C60G C62U] was at most 0.5; that for GUCCUGUUGGCGUAAUGGUAACGCGUCUCCCUCCUAAGCAGAAGACUGCGGGUUCGAGUCCCGUACGGAACG [U3C C5U G39C] was 0.57. As for GUCCCGUUGGCGUAAUGGUGACGCGUCUCCCUCCUAAGGAGAGGACUGCGGGUUCGAGUCCCGUACGGAACG [U3C A20G A43G], the yeast fitness came to 0.744. The value for GUCGCGUUGGCGUAAUGGUAACGCGUCUCCCUCCUAAGGAGAAGACUGCGGGUUCGAGUCCCGUAGGGAACG [U3C C4G C66G] was at most 0.5; that for GUCCCGUUGGGGUAAUGGUAACGCGUCUCCCUCGUCAGGAGAAGACUGCGGAUUCGAGUGCCGUACGGAACG [U3C C11G C34G A36C G52A C60G] was at most 0.5.

In the case of GUCCCGUUGGCGUAAUGGUAACGCGUCUCCCUCCUCAGGAGAAGACUGCGGGUUCGAGUCCCGUACGGAACG [U3C A36C], the yeast fitness amounted to 0.566. For GUACCGUUGGCGUAAUGGUAACGCGUCUCCCUCCUAAGGAGAAGACUGCGGGUUCGAGACCCGUACGGAACG [U3A U59A], the yeast fitness is 0.658. The value for GUACCGUUGGCGUAAUGGUAACGCGUCUCCCUCCUAAGGAGAAGACUGCGGGUUCGAGGCCCGUACGGAACG [U3A U59G] was 0.81. The value for GUCCGGUUGGCGUAAUGGUAACGCGUCUCCCUCCUAAGGGGAAGACUGCGGGUUCGAGUCCCGUACGGAACG [U3C C5G A40G] was at most 0.5.

In the case of GUCCCGUUGGCGUAAUGGUAACGCGUCUCCCUCCUAAGGUGAAGUCUGCGGAUUCGAGUCCCGUACGGAACG [U3C A40U A45U G52A], the yeast fitness was at most 0.5. The value for GUCCCGUUGGCGUAAUGGUAACGCGUCUCCCUCCUAAGGUGAAGACUGAGGGUUCGAGUCCAGUACGGAACG [U3C A40U C49A C62A] was at most 0.5; that for GUCCCGUUGGCGUAAUGGUAAAGCGUCUCCCUCCUAAGGAGAAGACUGCGGGUUCGAGUCCCGUACAGAACG [U3C C22A G67A] was 0.667. The value for GUCCCGUUGGCGUACUGGUAACGCGUCUCCCUCCUAAGGAGAAGACGGCGGGUACGAAUCCCGUACGGAACG [U3C A15C U47G U54A G58A] was at most 0.5; that for GUCCCGUUGGCGUAAUGGUAACGCGUCUCCCUCCUAAGGAGAAGACUGCGGGUUCGCGUCCCGAACGGAACG [U3C A57C U64A] was at most 0.5; that for GUCCCGUUGGCGUAAUGGUAACGCGUCUCCCUCCUAAGGAGAAGACUGCGGGUUCGAGUCCCGUGCGCAACG [U3C A65G G68C] was 0.561. The value for GUCCCGUUGGCGUAAUGGUAACGCGUCUCCCUCCUGAGCAGAAGACUGCGGGUUUGAGUCCCGUAUGGAACG [U3C A36G G39C C55U C66U] was at most 0.5.
